# Source: PubChem BioAssay (several laboratories)
# hDAT+cocaine = changed human dopamine transporter uptake under cocaine IC80 | Q01959 | LLC-PK1 hDAT cells, [14C]-dopamine uptake with cocaine IC80; actives deviate in either direction | B-score at 10 µM | 110,000 compounds, 1.3% hits | AID 449768;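 active = Z score or B-score, a plate-position-corrected score, falls beyond the plate's 99.7% confidence bounds, in either direction; inactive = both scores lie inside the 99.7% bounds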;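 also: scored against the spread of the other compound wells on the same plate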
# LYP act = activators of human LYP (PTPN22) phosphatase; recombinant LYP, DiFMUP fluorescence; 0 = plate median, 100 = signal doubled; activation, % at 2 µM; 96,000 compounds, 0.11% hits;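 active = activation at 2 µM above a set limit, the mean plus 5 SD, cut at about 37% in these data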
# PLK1 PBD inh = inhibitors of human Plk1 polo box domain binding. P53350. Plk1 PBD phosphopeptide binding, fluorescence polarization. inhibition, %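 (tested at about 20 µM)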. 97,000 compounds, 0.13% hits. AID 693; in the data active = inhibition above about 34%, passing the limit was not always enough
# Target sequence (P53350 whole entry, looked up, the tested form may be a part): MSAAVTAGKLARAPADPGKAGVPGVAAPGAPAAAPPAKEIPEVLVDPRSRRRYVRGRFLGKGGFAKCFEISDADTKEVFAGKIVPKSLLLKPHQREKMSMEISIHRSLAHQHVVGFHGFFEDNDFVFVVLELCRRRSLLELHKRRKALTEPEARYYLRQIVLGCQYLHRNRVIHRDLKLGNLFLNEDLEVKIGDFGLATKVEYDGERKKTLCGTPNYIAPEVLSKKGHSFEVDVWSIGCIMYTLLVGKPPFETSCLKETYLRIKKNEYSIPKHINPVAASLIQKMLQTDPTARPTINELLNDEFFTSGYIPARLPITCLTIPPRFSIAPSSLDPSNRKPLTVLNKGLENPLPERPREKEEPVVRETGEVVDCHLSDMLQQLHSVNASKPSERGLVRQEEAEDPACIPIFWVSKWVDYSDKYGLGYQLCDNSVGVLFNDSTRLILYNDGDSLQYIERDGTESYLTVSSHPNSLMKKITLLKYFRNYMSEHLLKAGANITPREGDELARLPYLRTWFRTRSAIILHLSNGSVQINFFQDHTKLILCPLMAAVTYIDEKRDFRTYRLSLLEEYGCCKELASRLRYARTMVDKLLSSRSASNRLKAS
# PLK1 inh = inhibitors of human PLK1 kinase | 97,000 compounds, 0.53% hits | inhibition, % at 10 µM | recombinant PLK1 kinase, TR-FRET peptide phosphorylation | P53350;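 active = inhibition of 50% or more in the single-concentration screen; inactive = inhibition below 50%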;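 also: 0% = DMSO max control and 100% = H-89 dihydrochloride min control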
# LYP inh 2 = inhibitors of human LYP (PTPN22) phosphatase. Q9Y2R2. recombinant LYP catalytic domain, DiFMUP fluorescence. inhibition, % at 2 µM. 96,000 compounds, 0.21% hits. AID 640;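 active = inhibition at 2 µM at or above a set limit, the screen mean plus 3 SD, cut at about 24% in these data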;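 also: 0% = DMSO with enzyme and 100% = enzyme fully blocked by orthovanadate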
# HIV Rev-RRE inh = inhibitors of HIV-1 Rev-RRE RNA interaction. P05866. Rev peptide-RRE RNA binding, FRET. inhibition, % at 8 µM. 97,000 compounds, 0.79% hits;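 active = inhibition above the screen-wide mean plus 3 SD, cut at about 35% in these data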;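 also: 0% = median DMSO wells and 100% = median Neomycin B control wells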
#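 Assay system: Labelled RRE RNA duplex and labelled Rev peptide | Times: 5 min preincubation and 15 min binding, 25 °C | Detection: FRET, ex 480 nm, em 540 and 671 nm | Evaluation: % inhibition of FRET ratio versus controls | Benchmarks: DMSO wells as 0% and neomycin B wells as 100% inhibition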
# Active calls of the source: *; / = no result shown; [ ] = another dose, or the depositor's remark. This is a sample that favours compounds with a hit; in the whole collection about 2.7% have one here.
SMILES,hDAT+cocaine,LYP act,PLK1 PBD inh,PLK1 inh,LYP inh 2,HIV Rev-RRE inh
CC1(C)Cc2c(c(-c3ccco3)nc3n[nH]c(N)c23)CO1,-0.15,-1,-10,52*,-1,7
CN1/C(=C/C=C(/C#N)C(N)=O)C(C)(C)c2ccccc21,-0.73,-3,13,-9,6,47*
COc1ccc(CN(Cc2cccnc2)C(=S)NCCc2ccccc2)cc1OC,2*,-7,20,-12,11,5
CC1(C)CC(=O)C=C(Nc2ccccc2O)C1,0.61,0,18,-2,-2,0
COc1cccc(-c2nnc3sc(C4CCCCC4)nn23)c1,-8.3*,3,4,-5,1,10
C=CCN1C(=O)C2(/C(=C(\O)c3ccc4c(c3)OCCO4)C(=O)C(=O)N2CCCOC)c2ccccc21 (stereo not given),-1.7,5,2,-3,-1,-5
CCNc1ccc(Br)cc(C(=O)/C=C/c2ccc(Cl)cc2Cl)c1=O,-1.1,-2,5,-4,1,79*[fluorescence artefact?]
COc1ccc2nc3sc(C(=O)NCc4cccs4)c(N)c3cc2c1,1,-10,3,14,10,40*
CC(=O)SCC(Cc1ccccc1)C(=O)NCC(=O)OCc1ccccc1 (stereo not given),-1.3,/,/,/,/,/
CCOc1ccc(N2C(=O)C(Cl)=C(Nc3ccccc3O)C2=O)cc1,-0.17,-4,-13,-9,3,37*
COC(=O)c1ccc(-c2ncc(-c3cccc4ccccc34)o2)cc1,3*,-4,7,-17,4,3
CCc1ccccc1N(C(=O)c1cccs1)C1C=CS(=O)(=O)C1 (stereo not given),-1.6,8,-4,-12,-10,2
CC1(OC(=O)c2ccc(Cl)nc2)C(=O)C=C2C=C(c3ccc(C#N)cc3)OC=C2C1=O (stereo not given),-0.013,/,/,/,/,/
CCOC(=O)N1CCN(C(=O)Cn2cc3c(n2)CCCC3)CC1,-7.9*,/,/,/,/,/
COc1ccc(C2C(C(=O)Nc3ccc4c(c3)OCCO4)c3ccccc3C(=O)N2C)cc1 (stereo not given),-0.71,-1,-10,-5,1,6
CCOC(=O)c1ccc(NC(=O)CC2NCCNC2=O)cc1 (stereo not given),-0.68,-30,21,-11,32*,3
CCNc1nc(NCC)nc(OCCOC(=O)c2ccccc2)n1,0.062,/,/,/,/,/
COC(=O)c1sccc1NC(=O)c1cc(OC)cc(OC)c1,-8*,5,-2,-118,-7,7
CN1CCN(CC(O)COc2ccc(OCC(O)CN3CCN(C)CC3)cc2)CC1 (stereo not given),0.03,-2,-14,-18,6,7
CC(C)c1cc(=O)oc2c3c4c(cc12)CCCN4CCC3,-0.21,/,/,/,/,/
CCOC(=O)C1CCCN(C(=O)c2ccc(C)cc2O)C1 (stereo not given),-0.55,-2,3,-11,-1,1
O=C(NCc1ccco1)C1CCCN(S(=O)(=O)c2cccc3cccnc23)C1 (stereo not given),1.3,-2,-9,-11,-1,3
COc1ccc(/C=C(/C#N)c2cccnc2)cc1OC,0.38,/,/,/,/,/
O=C(NC1CCCC1)c1c[nH]c2ccc(F)cc2c1=O,4.5*,6,3,1,-3,1
COC(=O)N[C@H](CC(C)=O)c1ccccc1,-0.16,/,/,/,/,/
SMILES,hDAT+cocaine,LYP act,PLK1 PBD inh,PLK1 inh,LYP inh 2,HIV Rev-RRE inh
COc1ccc(-c2cc(C(=O)NCCN3CCOCC3)c3ccccc3n2)cc1,0.52,3,-21,8,-4,5
Cc1cc(NC(=O)CSc2nc3cc(Cl)ccc3s2)no1,0.12,16,14,-18,-14,11
C#CCONC(=O)c1cc(OCC(F)(F)F)ccc1OCC(F)(F)F,1.3,6,-19,-9,-3,2
Cc1c(C2Nc3ccccc3NC3=C2C(=O)CC(C)(C)C3)cnn1C (stereo not given),2.3,-13,-10,-11,16,13
CC1(C)NC(C)(C)c2nonc2/C1=N\O,2.8*,/,/,/,/,/
O=C(CSc1nccc2ccccc12)N1CCN(c2ccccn2)CC1,/,1,-5,-5,-4,8
CCn1c(SCC(=O)N/N=C/c2ccc(OC)c(OC)c2)nc2ccccc21,4.2*,8,-8,-6,-4,7
Cc1cc(/C=C2\SC(=S)NC2=O)c(C)n1C1CC1,/,-3,-23,-4,2,65*
CC(=O)OC(c1nc2ccccc2c(=O)n1C1CC2(OC1=O)c1ccccc1N1C(=O)C(C)(C)N(O)C12)C(C)C (stereo not given),0.47,/,/,/,/,/
Cc1cc([N+](=O)[O-])ccc1NCc1ccccc1,-0.026,-6,-2,-5,8,5
Cc1nc(-c2ccccc2)sc1C1(C)CC(c2cccc([N+](=O)[O-])c2)=NO1 (stereo not given),0.058,/,/,/,/,/
O=C1C(=O)N(CCO)C(c2ccccc2)/C1=C(\O)c1ccccc1 (stereo not given),0.14,/,-8,55*,/,5
O=C(c1c[nH]c2ccc(F)cc2c1=O)N1CCCCCC1,-0.0018,-3,-24,-11,3,3
COc1cccc(-c2nc(CS(=O)CC(=O)O)c(C)o2)c1 (stereo not given),-0.61,4,16,-9,-4,1
COc1cccc(C(=O)c2c[nH]c(C(=O)NCc3cccs3)c2)c1,2.3,/,9,-12,/,2
CCO[C@@H]1OC(C(=O)N2CCOCC2)=C[C@H](C(C)(C)C)[C@H]1CCCO,0.27,/,/,/,/,/
CC1CCCN(C(=O)CSc2nnc3n(C4CCCC4)c(=O)c4ccccc4n23)C1 (stereo not given),3.1*,3,14,-4,-6,8
CCCCCCc1cc2cc(-c3nnc(-c4ccccc4O)o3)c(=O)oc2cc1O,0.48,/,/,/,/,/
COc1cccc(-c2nc(NC(C)C)c3ccccc3n2)c1O,2.3,-8,-6,2,6,1
CCNC(=S)N/N=C/c1ccc(OCC(=O)Nc2ccc(C)cc2)cc1,-2.9*,-2,-27,-9,-3,1
Cc1cccc(N2CCN(C(=O)c3cccc(N4C(=O)C5CC=CC(C)C5C4=O)c3)CC2)c1C (stereo not given),0.99,-1,-6,-5,4,-1
CCc1nnc(NC(=O)CSc2nc3c(cc2C#N)CCC3)s1,-0.78,-2,12,-15,0,10
CC(=O)Nc1nnc(SCC(=O)NCC2CCCO2)s1 (stereo not given),-0.4,/,/,/,/,/
